Drawing on ChEMBL document CHEMBL4513216, “Probing the Open Global Health Chemical Diversity Library for Multistage-Active Starting Points for Next-Generation Antimalarials” (ACS Infect Dis, 2020), this text covers cytotoxicity for 99 compounds.

The series in a line: Toxicity liver stage against HepG2, at 10uM. It is filed as cell-based. The arrangement: test concentration 10 uM, cell line HepG2-A16-CD81EGFP. The following applies: human, HepG2-A16-CD81EGFP cells; read-out: INHIBITION
An outline of the steps:
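Uninfected HepG2-A16-CD81EGFP cells, 3 × 10^3 per well, 1536-well, plated on prespotted compound at 10 μM final, parasite-free screening media added to match infected plates; puromycin 10 μM positive, DMSO 0.5% negative; run in parallel with 48 h PbLuc assay at 37 °C, 5% CO2; viability by CellTiter-Glo luminescence, normalized to controls.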
Turning to `Cc1cccc(NC(=O)[C@@H]2CCCN2Cc2nnc(C(C)C)n2C)n1`, the cytotoxicity at 10 µM is 5.81%.
With `CC(C)CCN1CCNC(=O)C1CC(=O)N1CCc2sccc2C1` (centres undefined), the cytotoxicity at 10 µM was -7.01%.
As for `CCc1noc(CN(Cc2ccc3c(c2)OCO3)C2CCCC2)n1`, the figure is -0.315%.
Regarding `Cc1nc(CC(=O)N2CCCC(n3ccnc3C(C)C)C2)cs1` (centres undefined), the cytotoxicity at 10 µM is -0.354%.
In the case of `O=C(NCC1(O)CCCC1)c1ccc2nsnc2c1`, the cytotoxicity at 10 µM is -5.37%.
For `Cc1nc(CN2C(=O)CC[C@@H]3[C@H]2CCN3C(=O)c2ccc[nH]2)cs1` the value was -77.3%.
As for `CCOCc1ncn2c1CN(C(=O)Nc1ccc(CC)cc1)CC2`, the figure is 5.96%; as for `CC(=O)NCCc1cc2nc(-c3ccncc3)ccn2n1`, 2.95%; as for `CC1CCC2(CC1)NC(=O)c1cc(Br)ccc1-n1nnnc12` (centres undefined), 10.1%.
As to `COc1ccc(NC(=O)C(c2ccc(OC)cc2)N2CCOCC2)cc1` (centres undefined), the cytotoxicity at 10 µM was -3.39%.
For `Cc1nc[nH]c1CN1CCCC12CCN(c1ccccn1)CC2` the value was 4.55%; for `CCn1ncc2c1C(COCC1CC1)CN(C(=O)c1cccs1)C2` (centres undefined), -7.64%.
As for `CS(=O)(=O)c1cc(NC(=O)COc2ccccc2F)cc(C(=O)O)c1`, the figure is -9.24%; as for `Cc1ccc(F)cc1S(=O)(=O)N1C[C@@H](C)[C@@](C)(O)C1`, -0.784%; as for `Cc1nn(C)c(C)c1CN(C)C(=O)C1COc2ccccc2C1` (centres undefined), -3.35%.
On to `O=C(CCc1ccsc1)N1CCC(Nc2cccnn2)CC1`, for which the cytotoxicity at 10 µM is -4.71%.
Take `O=C(O)c1cccnc1CN1CCCCC1CCc1cccc(O)c1` (centres undefined): the cytotoxicity at 10 µM is -1.84%.
As for `COc1ccsc1C(=O)N1CCCN(Cc2cscn2)CC1`, the figure is -9.12%; as for `CN(Cc1cccc(F)c1)C(=O)CN1CCOC(Cn2cccn2)C1` (centres undefined), -8.21%.
For `O=C(NCCCn1cccn1)C1(c2ccc(F)cc2)CC1` the value was -6.13%; for `Cc1nn(C2CCS(=O)(=O)C2)c(O)c1Cc1ccccc1` (centres undefined), -44.6%.
For `Cn1ccnc1CN1CCC(CCCc2ccccn2)(C(N)=O)CC1` the value was -1.31%; for `COc1cccc(NC(=O)CN2CCN(S(C)(=O)=O)CC2)c1`, -1%; for `O=C1N(Cc2ccc(Cl)cc2)CCC12CCCNC2` (centres undefined), -10.8%.
Take `CCc1nnc(CN(C)CC2CCCCC2)o1`: the cytotoxicity at 10 µM was 0.897%.
As for `CC(Oc1ccc(OCc2ncc(C(C)C)o2)cc1)C(N)=O` (centres undefined), the figure is -10.4%; as for `COCc1nc(-c2ccnc(N3CCNCC3)n2)no1`, 12.5%.
For `CC(=O)N1Cc2ccnn2CC(C(=O)NCc2cccnc2)C1` (centres undefined) the value was -97%.
Regarding `O=c1[nH]c(-c2ccccc2F)nc2c1CCNC2`, the cytotoxicity at 10 µM is -2.72%.
For `CN(Cc1ccon1)C(=O)C1CC(=O)N(Cc2cccnc2)C1` (centres undefined) the value was -3.83%; for `COc1cccc(CNCc2c(C(C)C)nn(C)c2N(C)C)c1`, -7.36%.
As for `COCCN1C(=O)CCC12CCC(NC(=O)c1cc(C)on1)CC2` (centres undefined), the figure is 3.94%.
For `CCC(C)NC(=O)c1cc(S(N)(=O)=O)c(Br)s1` (centres undefined), the cytotoxicity at 10 µM is -4.38%.
For `O=S(=O)(Cc1ccccc1)c1nnc(N2CCCC2)s1` the value was -6.27%; for `CC(C)c1nnc2n1CCN(C(=O)CN1Cc3ccccc3C1=O)C2`, -1.81%; for `CCNC(=O)c1ccc(N2CCCC(c3nccn3C(C)C)C2)nc1` (centres undefined), -8.39%.
For `O=C(NCCOC1CCCCC1)c1ccc(-c2ccco2)[nH]c1=O` the value was -8.08%.
As for `CCOC(=O)C1CN(C(=O)C2CCOCC2)Cc2ncn(CC)c21` (centres undefined), the figure is 5.65%.
Turning to `CN(CCc1ccncc1)c1cnn(C)c(=O)c1Br`, the cytotoxicity at 10 µM is -5.44%.
As to `COCCCN(C(=O)c1ccc(-n2ccnc2)cc1)C1CCN(C)CC1`, the cytotoxicity at 10 µM is -15.8%.
With `COC(C(=O)N1CCN(c2cccc(Cl)c2)C(=O)C1)c1ccccc1` (centres undefined), the cytotoxicity at 10 µM was -9.09%.
For `COc1ccc(Br)cc1NCC(=O)NC(C)(C#N)C1CC1` (centres undefined) the value was 23.4%.
For `Cc1ccc(C(C(=O)NCCc2nc(C)cc(=O)[nH]2)N(C)C)cc1` (centres undefined) the value was 1.92%; for `O=c1oc(-c2ccc(F)cc2)nn1CCS(=O)(=O)c1ccccc1`, -0.924%.
As for `O=C(OCc1ccccc1)C1CCCN1Cc1nc(C2CC2)no1` (centres undefined), the figure is -5.43%.
With `Nc1ccnc(-c2cc(NC3CCNCC3)nc3[nH]ccc23)c1`, the cytotoxicity at 10 µM worked out at 3.18%.
Regarding `CN(CCOc1ccccc1F)C1CCOC1=O` (centres undefined), the cytotoxicity at 10 µM is -147%.
For `COc1ccc(N2CCN(CC(O)c3ccc(C)cc3C)CC2)cc1` (centres undefined) the value was 11.8%.
As to `Cc1ccc(CNC(c2ccc(F)cc2)c2nccn2C)o1` (centres undefined), the cytotoxicity at 10 µM was found to be 0.841%.
On to `NCC1CCN(c2nc(C3CCCC3)nc3c2CCNCC3)C1` (centres undefined), for which the cytotoxicity at 10 µM was found to be 16.1%.
For `CCCNC(=O)C(C)n1cc(Br)cn1` (centres undefined) the value was -19.7%; for `Cc1nc(CN(C)C2CCN(CC3CCC3)C2)no1` (centres undefined), -8.19%; for `Cc1cc(C)c(C(=O)N2CCCC(O)(CN3CCCC3)C2)cc1C` (centres undefined), 8.4%.
For `Cc1cnc2n1CCN(C)C21CCN(CC2CC2)CC1` the value was 7.34%; for `CCNC(=O)NC(=O)CSC(C)c1c(F)cccc1F` (centres undefined), 20.6%.
For the compound `CN1CC2(CCN(CC3CC3)CC2)COc2ccccc2S1(=O)=O`, the cytotoxicity at 10 µM was -0.697%.
As for `CNC(=O)Cc1ccc(NC(=O)NC(C)C(C)C)cc1` (centres undefined), the figure is -4.69%; as for `CC(C)SCc1cccc(NC(=O)NCCc2nnc[nH]2)c1`, -46.1%.
Consider `CC(C1CCN(Cc2cccc(OC(F)F)c2)CC1)N1CCOCC1` (centres undefined), for which the cytotoxicity at 10 µM was -9.2%.
For `O=c1cc2c(nn1CN1CCSCC1)CCC2` the value was -4.86%.
As to `CCN(Cc1nc(C)no1)C(=O)C1CC(=O)N(Cc2cccnc2)C1` (centres undefined), the cytotoxicity at 10 µM is 4.03%.
As for `CS(=O)(=O)NC1CCN(C(=O)c2cc3ccccc3s2)C1` (centres undefined), the figure is 6.65%; as for `CCn1ccnc1CN1CCN(c2ncnc3ccsc23)CC1C` (centres undefined), 3.04%; as for `CSC1=Nc2c(cnn2-c2cccc(Cl)c2)C2=NCCCN12`, 4.81%.
As for `Cc1ccc(CN2CC3(CCN(C(=O)c4cscn4)C3)C2)s1`, the figure is -10.3%.
On to `CN(Cc1ccco1)C1COC2(CCN(Cc3nccs3)CC2)C1` (centres undefined), for which the cytotoxicity at 10 µM was 2.93%.
`CCc1n[nH]c(C2CN(Cc3nc(C4CC4)no3)CCO2)n1` (centres undefined): the cytotoxicity at 10 µM was -10.8%.
For `O=C(NC1CC1)c1cccc(S(=O)(=O)NCCc2nc(C3CC3)no2)c1`, the cytotoxicity at 10 µM is -0.714%.
For `c1ccc(OCc2n[nH]c3c2CN(Cc2cccs2)C3)nc1` the value was 8.25%; for `COCCN1CCO[C@@H]2CN(Cc3ccc(C)s3)C[C@@H]2C1`, -8.81%; for `CC(C)c1noc(CN2CCC3(CCCO3)CCC2=O)n1` (centres undefined), 0.145%.
Turning to `Cc1cnc(NC(C)Cc2cnccn2)nc1N(C)C` (centres undefined), the cytotoxicity at 10 µM came to 0.342%.
For `O=C(c1ccc(-n2cnnc2)cc1)N1CCC(Nc2cccnn2)CC1` the value was -6.12%; for `Cc1occc1C(=O)N1CCO[C@H]2[C@H](OCc3cccnc3)CC[C@@H]21`, 4.84%.
Regarding `Cn1nc(C(=O)NC2(c3ccccc3)CCC2)ccc1=O`, the cytotoxicity at 10 µM turned out to be 1.42%.
As to `CC(Cc1cn(CCc2nc(N)cc(O)n2)nn1)c1ccccc1` (centres undefined), the cytotoxicity at 10 µM is -5.58%.
For `O=C(c1ccc[nH]1)N1CCc2c(COCc3ccncc3)cncc2C1` the value was 14.7%.
For `Cc1nc(N)cc(C2CCN2CCOc2ccccc2)n1` (centres undefined) the value was 10%; for `COCCN1C(=O)[C@@H]2CC[C@H]1CN(C(=O)Cc1c(F)cccc1Cl)C2`, -1.02%; for `CN1C(=O)C(c2ccccc2)CC12CCN(CCO)CC2` (centres undefined), 5.12%.
On to `Cc1cccc(OCC2CCCN(C(=O)CN(C)C3CCNCC3)C2)c1` (centres undefined), for which the cytotoxicity at 10 µM was -8.4%.
With `O=C(Nc1ccc2c(c1)OCCO2)N1CCCN(Cc2cccs2)CC1`, the cytotoxicity at 10 µM turned out to be 3.45%.
For `CN(Cc1nccn1C)C(=O)c1cccc(CCC(C)(C)O)c1` the value was 1.26%; for `Cc1ccc2c(c1)CCC21CCN(CCO)CC1`, -0.675%.
For `CCC(CO)N(Cc1cccs1)C(=O)Cc1ccc(O)cc1` (centres undefined), the cytotoxicity at 10 µM amounted to 6.57%.
In the case of `CC(C)N(C)Cc1noc2c1CN(C(=O)c1ccsc1)CC2`, the cytotoxicity at 10 µM was 4.89%.
`O=C(O)c1ccc(CC2CCN(Cc3ccc(-c4cc[nH]n4)o3)C2)cc1` (centres undefined): the cytotoxicity at 10 µM is 6.37%.
For `CO[C@@H]1CCC[C@@H](N(C)C(=O)c2cc(F)ccc2F)[C@H]1O`, the cytotoxicity at 10 µM was -5.38%.
For `CC(C)CCN1CCN(Cc2nc(C(C)C)no2)CC1`, the cytotoxicity at 10 µM is -6.71%.
For `COc1ccc(CNC(=O)Nc2cccnc2N2CCCC2)cc1O` the value was -10.7%; for `CCC1CN(CCC(=O)N(C)C)CCN1CCOC` (centres undefined), -6.34%.
For `COCCN(C)[C@@H]1c2ccccc2C2(CCNCC2)[C@H]1O` the value was -4.61%; for `CCOCc1nc(CSc2ccncc2)n(C)n1`, 2.87%.
For `CC(c1cc(F)ccc1F)N1CCN(Cc2nccn2C)CC1` (centres undefined) the value was -15.6%.
Consider `CCC(C)(N)c1nc(=O)c(C(C)C)c(C)[nH]1` (centres undefined), for which the cytotoxicity at 10 µM is -6.17%.
For `CNCc1cnc(Nc2ccccc2)nc1` the value was 1.38%; for `COc1ccc(S(=O)(=O)NC(=O)COC2CCCCC2)cc1C`, -3.56%.
As for `Cc1cccc(C)c1OCCC(=O)N1CCC(c2nncn2C)CC1`, the figure is -12%; as for `CS(=O)(=O)c1cccc(C(=O)NCCCN2CCc3ccccc3C2)c1`, -12.1%.
